In experiment [1] the target is Phosphodiesterase 4 (Homo sapiens, UniProt P27815+Q08499+Q07343+Q08493). As to conditions: Oryctolagus cuniculus; Kidney.
Experiment [2] is described as follows: Inhibition of cAMP phosphodiesterase preparation from rabbit lung at a substrate concentration of 0.14 uM.
Experiment [3] concerns Canis familiaris. Description: Inotropic change in blood pressure (systolic/diastolic mmHg) in anesthetized dog; -6/-22. As to conditions: Canis lupus familiaris; Artery. It is filed as functional, organism-based. The gist of the method: (§1)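 Adult mongrel dogs of either sex, induced with sodium methohexital and maintained on methoxyflurane, breathing spontaneously at 37 ± 1 °C. The right atrium was electrically paced, and the pacer was switched off periodically to obtain spontaneous rate. Dose was 3.1 mg/kg iv via the femoral vein. Catheter-tip transducers recorded aortic and LV pressure; LV dP/dt max indexed contractility. BP and rate were taken at the time of maximal % change in dP/dt max. 1–4 dogs were used per compound.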

Experiment [4] concerns Canis familiaris. Description: Evaluated for dP/dt max in anesthetized dogs. It is filed as functional, Canis lupus familiaris. The method in brief: as §1
Experiment [5] deals with Canis familiaris. Description: Change in heart rate (beats/min) in anesthetized dog. Type of experiment: functional, Canis lupus familiaris. The method in brief: as §1
Experiment [6] deals with Canis familiaris. Description: Inotropic change in blood pressure (systolic/diastolic mmHg) in anesthetized dog; 6/-19. Type of experiment: functional, organism-based. As to conditions: Canis lupus familiaris; Artery. The gist of the method:
as §1

Experiment [7] concerns Canis familiaris. Description: Inotropic change in blood pressure (systolic/diastolic mmHg) in anesthetized dog; 0/-6. It is filed as functional, Canis lupus familiaris, Artery. The gist of the method:
as §1

Experiment [8] deals with Canis familiaris. Description: Inotropic change in blood pressure (systolic/diastolic mmHg) in anesthetized dog; 2/-5. It is filed as functional, organism-based. To be noted: Canis lupus familiaris; Artery. The method in brief: as §1
For experiment [9], the system named is Canis familiaris. Description: Inotropic change in blood pressure (systolic/diastolic mmHg) in anesthetized dog; -4/-9. As to conditions: Canis lupus familiaris; Artery. It is filed as functional, organism-based. The method in brief:
as §1

In experiment [10] the test system is Canis familiaris. Description: Inotropic change in blood pressure (systolic/diastolic mmHg) in anesthetized dog; -8/-25. Type of experiment: functional, organism-based. To be noted: Canis lupus familiaris; Artery. The gist of the method: as §1

Active and inactive are the calls of the source. The rule behind the calls is not given here.

In turn, `CCNc1ncnc2c1nc(SCc1ccccc1)n2[C@@H]1O[C@@H]2COP(=O)(O)O[C@H]2[C@H]1O` gave a Hydrolysis in experiment [1] below 0.05. The I50 in experiment [2] was 2.5 µM. Further, in experiment [3], the Change entry is “inactive”. Moreover, the figures for the Change in [4] and in experiment [5] were 80% and 10 beats/min, respectively.

In the case of `CCCNc1ncnc2c1nc(SCc1ccccc1)n2[C@@H]1O[C@@H]2COP(=O)(O)O[C@H]2[C@H]1O`, in [6], the Change entry is “inactive”. Also, the Hydrolysis in experiment [1] is below 0.05. For the same compound, the I50 in [2] was found to be 3.6 µM. Also, the values for the Change in experiment [4] and in experiment [5] were 127% and 24 beats/min, respectively.

In turn, `CNc1ncnc2c1nc(SCc1ccccc1)n2[C@@H]1O[C@@H]2COP(=O)(O)O[C@H]2[C@H]1O` showed a Hydrolysis in experiment [1] below 0.05. The compound further yielded an I50 in experiment [2] of 120 µM. The Change in [7] turned out to be 0%; in experiment [4], 71%; in [5], 0 beats/min.

`CCCCNc1ncnc2c1nc(SCc1ccccc1)n2[C@@H]1O[C@@H]2COP(=O)(O)O[C@H]2[C@H]1O` yielded a Hydrolysis in [1] below 0.05. The compound further returned an I50 in [2] of 20 µM. Also, in experiment [8], the Change result is “inactive”. Further, the Change in experiment [4] worked out at 84%; in experiment [5], 0 beats/min.

On to `CCN(CC)c1ncnc2c1nc(SCc1ccccc1)n2[C@@H]1O[C@@H]2COP(=O)(O)O[C@H]2[C@H]1O`, for which the Hydrolysis in [1] was below 0.05. Besides, in [2], the I50 stood at 3.6 µM. The Change result in experiment [9] was “inactive”. Further, the Change in experiment [4] is given as 45%; in experiment [5] it was 5 beats/min.

Take `CN(C)c1ncnc2c1nc(SCc1ccccc1)n2[C@@H]1O[C@@H]2COP(=O)(O)O[C@H]2[C@H]1O`: the Hydrolysis in experiment [1] is below 0.05. Moreover, in [10], the Change entry was “inactive”. In addition, the Change in experiment [4] was 61%; in experiment [5], 15 beats/min.

For `Nc1ncnc2c1nc(SCc1ccc([N+](=O)[O-])cc1)n2[C@@H]1O[C@@H]2COP(=O)(O)O[C@H]2[C@H]1O`, the Hydrolysis in [1] is below 0.05. In experiment [2], the I50 is 27 µM.

As for `Cc1ccccc1Sc1nc2c(N)ncnc2n1[C@@H]1O[C@@H]2COP(=O)(O)O[C@H]2[C@H]1O`, the Hydrolysis in experiment [1] was below 0.05. This compound registered an I50 in experiment [2] of 29 µM.

Turning to `Nc1ncnc2c1nc(S)n2[C@@H]1O[C@@H]2COP(=O)(O)O[C@H]2[C@H]1O`, the Hydrolysis in experiment [1] is below 0.05. This compound came in with an I50 in experiment [2] of 20 µM.

In [1], `Nc1ncnc2c1nc(SCc1cccnc1)n2[C@@H]1O[C@@H]2COP(=O)(O)O[C@H]2[C@H]1O` showed a Hydrolysis below 0.05. In experiment [2], this compound yielded an I50 of 100 µM.

As for `Nc1ncnc2c1nc(SCCO)n2[C@@H]1O[C@@H]2COP(=O)(O)O[C@H]2[C@H]1O`, in experiment [1], the Hydrolysis is below 0.05. Moreover, the I50 in experiment [2] came out at 20 µM.

As to `O=P1(O)OC[C@H]2O[C@@H](n3cnc4c(Cl)ncnc43)[C@H](O)[C@@H]2O1`, in [1], the Hydrolysis is 1.2. The compound further gave an I50 in [2] of 20 µM.
